The text below walks through data of ChEMBL document CHEMBL4028906, “Allosteric Inhibitors of SHP2 with Therapeutic Potential for Cancer Treatment” (J Med Chem, 2017).

Activity calls are given as the source filed them. No cut-off for these calls is given here.

One assay concerns MV4-11. Briefly: Antitumor activity against human MV4-11 cells xenografted in BALB/c mouse assessed as tumor growth inhibition at 30 mg/kg administered qd via oral gavage measured twice weekly relative to control. Type of assay: functional. As to conditions: MV4-11, po, read-out: TGI. Put shortly: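 Female BALB/c nude mice given subcutaneous MV4;11 cells (5×10^6, in 50% phenol red-free matrigel in PBS). Once tumours reached about 230 mm³, mice were randomised to vehicle or oral gavage once daily (10 ml/kg). Tumour volume was measured by caliper in two dimensions twice a week, along with body weight. Data given as mean±sem, with significance assessed on day 14.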
For orientation: In xenograft studies the graft and the host belong to different species.

Assay [1] addresses T1, Tyrosine-protein phosphatase non-receptor type 11 (Homo sapiens) (UniProt Q06124).
T1 sequence (whole entry): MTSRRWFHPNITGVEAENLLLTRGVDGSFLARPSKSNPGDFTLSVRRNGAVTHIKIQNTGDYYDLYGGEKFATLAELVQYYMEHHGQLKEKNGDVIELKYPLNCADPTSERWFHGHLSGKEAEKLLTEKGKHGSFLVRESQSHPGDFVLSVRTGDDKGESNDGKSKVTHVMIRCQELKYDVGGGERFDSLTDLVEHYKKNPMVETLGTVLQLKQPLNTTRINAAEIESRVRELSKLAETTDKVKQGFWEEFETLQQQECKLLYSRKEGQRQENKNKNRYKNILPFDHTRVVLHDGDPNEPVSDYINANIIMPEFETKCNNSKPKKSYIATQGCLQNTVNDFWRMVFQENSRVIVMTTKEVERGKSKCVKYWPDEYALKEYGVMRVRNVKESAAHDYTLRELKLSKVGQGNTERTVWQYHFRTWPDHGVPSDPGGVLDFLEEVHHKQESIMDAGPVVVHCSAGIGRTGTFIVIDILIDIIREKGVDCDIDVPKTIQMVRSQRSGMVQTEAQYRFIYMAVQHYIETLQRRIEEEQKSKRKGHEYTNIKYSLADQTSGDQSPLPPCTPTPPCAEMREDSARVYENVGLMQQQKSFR
Description: Allosteric inhibition of SHP2 in human NCI-H1975 cells harboring EGFR T790M mutant assessed as downregulation of ERK1/2 phosphorylation at 10 uM after 2 hrs by DAPI-based fluorescence microscopic analysis. Format: cell-based. Put shortly: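 NCI-H1975 cells grown overnight on coverslips, then 10 μM inhibitor for 2 h. Fixed in 4% PFA, permeabilized with 0.4% Triton X-100, BSA-blocked. Phospho-ERK1/2 antibody applied overnight at 4 °C, fluorescent secondary 1 h at room temperature, DAPI mount, fluorescence microscopy. Repeated at least three times.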

As to `CC1(N)CCN(c2nc(-c3ccc4cc(Br)ccc4c3)cs2)CC1`, in the assay on MV4-11, the inhibition in vivo at 30 mg/kg came out at 56%. Moreover, the inhibition result in assay [1] is “Active”.
